# p97 inhibitor – human p97 ATPase inhibition; AID 1481; P55072; recombinant p97 ATPase, Kinase-Glo ATP luminescence, 3 h; 220,000 compounds, 0.42% hits; inhibition, % at 8 µM; in the data active = inhibition above about 15%;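 also: 0% = DMSO vehicle and 100% = wells lacking enzyme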
# 14-3-3 Bad PPI – disrupts binding of bovine 14-3-3 zeta to phospho-Bad peptide; TR-FRET 14-3-3zeta/Dy647-pBad peptide displacement, 1 h; inhibition, % at 21.7 µM; 220,000 compounds, 0.71% hits; AID 781;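 active = inhibition above about 70%, limit read from the data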;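 also: 0% = full 14-3-3 plus peptide FRET controls and 100% = background without 14-3-3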
# Target sequence (P63103 whole entry, looked up): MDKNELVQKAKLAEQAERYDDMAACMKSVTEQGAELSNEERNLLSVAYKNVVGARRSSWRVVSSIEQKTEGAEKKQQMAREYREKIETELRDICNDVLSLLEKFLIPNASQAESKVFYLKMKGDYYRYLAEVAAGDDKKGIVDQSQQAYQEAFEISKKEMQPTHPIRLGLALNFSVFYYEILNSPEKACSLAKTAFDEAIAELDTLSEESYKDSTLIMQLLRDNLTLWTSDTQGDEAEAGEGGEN
# PERK inhibitor – human PERK inhibition, primary cell-based screen. 220,000 compounds, 0.17% hits. CHO PERK-DD fusion, SEAP luminescence translation reporter. Q9NZJ5. inhibition, % at 5.6 µM. AID 1416;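 active = inhibition above the mean inhibition of all tested compounds plus 3 SD, set separately per screening campaign, cut at about 2.9% in these data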;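 also: PERK kinase domain activated by AP20187 dimerizer at 100 nM; 0% = DMSO with dimerizer and 100% = rapamycin at 8.4 µM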
# Hck-Nef inh – blocks Nef-activated human Hck kinase | 220,000 compounds, 0.68% hits | inhibition, % at 20 µM | Recombinant Hck-YEEI plus Nef, Z-Lyte FRET kinase assay;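 active = Hck-Nef kinase inhibition above about 50%, limit read from the data; inactive = inhibition below that limit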;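 also: 0% = DMSO with Hck plus Nef and 100% = Hck alone without Nef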
# eIF4E 4G PPI – eIF4E/eIF4G interaction inhibition in translation initiation | P63073+Q04637 | TR-FRET eIF4E-eIF4GI(517-606) binding, 2 h | inhibition, % at 21.7 µM | 220,000 compounds, 0.37% hits | AID 782;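 active = inhibition above about 30%, limit read from the data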;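 also: 0% = full FRET control wells and 100% = background wells lacking eIF4GI fragment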
# Calb biofilm kill – mixtures killing C. albicans biofilm | AID 1242 | inhibition, % at 7.6 µM | C. albicans biofilm persisters + clotrimazole, fluorescence viability; primary screen in compound mixtures of four per well | 120,000 compounds, 0.02% hits;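 active = inhibition above 30.3% in the primary screen of four-compound pools, then above 30% when the compound was retested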;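 also: compounds exposed to preformed 24 h biofilms for 48 h; 0% = untreated biofilm control and 100% = clotrimazole plus chlorhexidine kill blank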
#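 Test system: C. albicans biofilms. Buffer or medium: RPMI/MOPS medium, pH 7.0. Timing: 48 h compound exposure at 37 °C. Technique: Alamar Blue fluorescence. Evaluation: percent inhibition of biofilm viability.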
# * hit, by the source's call; nt = no result given; [ ] = dose if it differs, or a comment. In the library only some 2.2% were active in any assay of this set; here they are far more common.
SMILES,p97 inhibitor,14-3-3 Bad PPI,PERK inhibitor,Hck-Nef inh,eIF4E 4G PPI,Calb biofilm kill
COc1cc(CN(C)CCc2ccccn2)cc(OC)c1OC,8.1,73.0*,0.2,-1.2,7.6,nt
COc1cccc(=O)c2c(C)n(-c3cc(C)cc(C)c3)c(C)c12,1.8,-11.9,-0.1,1.7,2.4,nt
Cc1c(OC(=O)c2ccc([N+](=O)[O-])cc2)c2c(c[n+]1C)COC(C)(C)OC2,5.6,50.7,1.0,0.7,40.5*[fluorescence artefact?],nt
Cc1nc2cc(N3CCN(C)CC3)c(NC(=O)Cc3ccccc3)cc2c(=O)n1Cc1ccccc1,-4.9,-0.5,-0.9,2.0,-1.7,nt
O=C1C2C3C=CC(CC3)C2C(=O)N1c1ccccc1[N+](=O)[O-] (stereo not drawn),-7.0,4.2,-0.1,13.1,-0.1,13.8
CN1CCN(c2ccccc2NC(=O)c2sc3ccccc3c2Cl)CC1,-4.9,-4.9,0.2,22.0,-2.0,15.3
CC1OC(OC2C(OC3C(O[C@H]4CC[C@]5(C)C6C=C[C@]78OC[C@@]9(CC[C@@H](C)[C@H](C)C97)[C@H](O)C[C@@]8(C)[C@]6(C)CC[C@H]5C4(C)C)OC(C)C(O)C3O)OC(CO)C(O)C2O)C(O)C(O)C1O (stereo partly drawn),nt,1.3,nt,24.5,55.9*,6.4
Cn1c(SCC(=O)Nc2ccc(Br)cc2)nc(O)cc1=O,10.3,0.3,1.3,22.2,0.6,15.0
c1ccc(CC2CCN(C(c3cccs3)c3nnnn3C3CCCC3)CC2)cc1 (stereo not drawn),1.9,-1.9,0.7,-0.6,10.0,nt
COc1ccc2nc(NC(=O)CSc3nc(C)cc(=O)[nH]3)sc2c1,4.4,-0.9,0.8,4.1,1.7,nt
Oc1ccc(/C=N/Nc2nn3cnnc3c3ccccc23)cc1,-15.4,1.1,0.0,18.6,97.5*,14.0
Nc1nc(N2CCN(c3ccccc3)CC2)n[nH]1,0.7,71.9*,2.1,10.6,1.4,8.9
Cc1cccc(NC(=O)CN2C(=O)S/C(=C\c3ccccn3)C2=O)c1,2.0,-2.5,1.5,3.8,0.6,11.8
S=C(Nc1cccc(Cl)c1)Nc1cccc2cnccc12,26.7*,-8.6,-0.6,-1.7,-5.5,27.4
O=C(Nc1nccs1)c1cc(-c2ccco2)nc2ccccc12,7.5,-0.6,-0.4,31.2,35.9*[fluorescence artefact?],8.7
CCN(C(=O)Cc1ccccc1OC)c1nnc(-c2ccncc2)s1,-0.5,79.3*,-0.1,-0.6,-6.2,nt
NC(=O)c1cc2c3ccccc3ccn2c1-c1ccccc1,6.0,2.7,1.0,22.3,4.2,13.5
CC12CCC(=O)N1c1c(sc3nc(N4CCOCC4)c4c(c13)CCCC4)C(=O)N2 (stereo not drawn),2.5,nt,-0.4,60.8*,nt,nt
COc1cc(CNc2ccc(N3CCCC3)cc2)ccc1OCc1ccccc1F,5.2,1.8,0.5,26.6,31.8*[fluorescence artefact?],10.1
Cc1cc(Br)ccc1NCc1ccccn1,0.4,75.9*,2.4,0.6,7.3,nt
COc1ccc(-c2csc(NC(=O)CSc3nc(SC)ns3)n2)cc1,6.6,-20.8,0.6,2.4,-6.1,13.9
COc1ccccc1C(=O)NNC(=O)C(=O)NCc1ccccc1,4.1,-7.0,-0.4,14.6,0.6,13.1
CCN=C1NN=C(c2cc(C)n(CCc3ccccc3)c2C)CS1,4.4,92.0*,0.3,36.1,11.7,29.1
CC(C)C[C@@H]1NC(=O)[C@H](C(C)C)NC(=O)c2cc([N+](=O)[O-])cc(I)c2NCC[C@@H](C(N)=O)NC1=O,-2.9,22.7,0.8,-4.9,-1.2,7.3
CCC(C)C(=O)Nc1nnc(SCC(=O)Nc2ccccc2F)s1 (stereo not drawn),-3.8,87.1*,-1.0,6.5,-1.8,12.3
SMILES,p97 inhibitor,14-3-3 Bad PPI,PERK inhibitor,Hck-Nef inh,eIF4E 4G PPI,Calb biofilm kill
COc1cc(C(=O)Nc2cc(-c3cn4cccnc4n3)ccc2C)cc(OC)c1OC,2.3,-10.7,0.6,20.7,1.2,11.8
COc1cc(CC2COC(c3ccc(O)c(OC)c3)C2COC(C)=O)ccc1O (stereo not drawn),nt,22.4,nt,46.0,8.8,17.2
O=C(CCCN1Cc2ccccc2C1)c1ccc(F)cc1,4.6,25.7,0.4,-0.2,9.1,nt
COc1cc(Br)cc(CN2CCN(C/C=C/c3ccccc3)CC2)c1O,-0.7,67.7,0.8,1.9,6.3,nt
Cc1ccc2nc(-c3ccc(NC(=S)NC4CC(C)(C)NC(C)(C)C4)cc3)sc2c1,6.9,92.5*,-0.2,20.4,20.7,5.7
CCOc1cc(CN2CCN(c3ccc(C(C)=O)cc3)CC2)ccc1OC,1.3,89.0*,1.6,2.4,9.9,nt
CCCCN(C)C(=S)Nc1ccsc1C(=O)OC,-0.6,-4.8,0.0,19.4,-1.0,13.2
CCCCN(C(=O)Cc1cccs1)c1nnc(-c2cccnc2)s1,-1.8,70.7*,-0.5,11.8,8.2,4.6
Cc1ccccc1C(=NCCCN(C)C)c1ccccc1C,-3.0,0.0,-0.3,-1.7,-20.8,12.2
COc1ccc(O)c(CN2CCN(C/C=C/c3ccccc3)CC2)c1,3.0,73.8*,0.6,-11.6,-3.9,nt
O=C(O)C1Cc2[nH]cnc2C(c2ccccc2O)N1 (stereo not drawn),2.1,-11.1,0.6,-2.0,3.0,12.8
O=C(Nc1ccc2ccccc2c1)N1CCCN(CCOc2ccccc2)CC1,-2.2,2.5,-1.2,2.9,5.4,24.9
Cc1ccc(CNc2oc(C)nc2C#N)cc1,8.2,88.6*,-0.2,-0.6,1.9,nt
C[C@@H](O)C1NC(=O)[C@H](CCCCN)NC(=O)c2cc([N+](=O)[O-])cc(I)c2NCCC[C@@H](C(N)=O)NC1=O (stereo partly drawn),-1.9,2.6,-0.2,-3.6,34.0*,19.2
O=C(CCCn1c(=O)[nH]c2ccc(Br)cc2c1=O)NCc1ccc(Cl)cc1,-2.9,-0.1,0.2,-1.9,4.2,8.1
CCCOc1ccc(N)cc1N,12.9,92.3*[fluorescence artefact?],-1.4,-0.6,13.9,nt
CCOc1ccc(S(=O)(=O)NCCOC)cc1C,2.8,72.9*,0.8,4.1,1.0,nt
O=C(O)Cc1cn(Cc2ccc(F)cc2)c2ccccc12,4.5,-14.1,0.9,21.7,-5.8,10.3
Cc1ccc(S(=O)(=O)CCC(=O)NCc2ccccc2Cl)cc1,1.9,-20.8,0.7,3.1,60.4*,8.7
CCCCc1cc(=O)oc2c(CN(C)C)c(O)ccc12,7.0,-5.6,-0.1,83.0*,7.1,nt
Cc1c[nH]c(=O)c([N+](=O)[O-])c1,10.2,-0.6,3.8*,-2.9,-0.2,26.9
COc1cccc(OC)c1CN1CCCC(C(=O)c2ccccc2SC)C1 (stereo not drawn),-2.4,-6.8,0.1,19.8,-2.3,11.2
CCc1cccc(C)c1NC(=O)Nc1ccc2c(c1)OCO2,6.8,2.2,3.5*,13.0,-1.3,0.8
COc1ccccc1N(CC(=O)NCCSc1ccc(Cl)cc1)S(C)(=O)=O,-1.2,-0.3,-0.7,-1.3,1.4,1.0

# Screening data as filed in PubChem.
